Source: ChEMBL document CHEMBL3112415, “Novel hybrid selenosulfonamides as potent antileishmanial agents” (Eur J Med Chem, 2014)
pIC50: −log10 of the molar value.

Legend:
THP-1 = assay: Cytotoxicity against human THP1 cells after 24 hrs by propidium iodide staining-based flow cytometric analysis; format: cell-based; settings: THP-1, 24 h
How it was run: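 THP-1 cells grown in RPMI-1640 with 10% heat-inactivated FCS, 1 mM HEPES, 2 mM glutamine, 1 mM pyruvate, pH 7.2, 37 °C, 5% CO2; treated in log phase at 4 × 10⁵ cells/mL for 24 h at 37 °C, 5% CO2. Viability by flow cytometry with propidium iodide exclusion; IC50 reported.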

[1] = Selectivity index, ratio of IC50 for human THP1 cells to IC50 for axenic amastigote stage of Leishmania infantum; format: toxicity, cell-based, THP-1; settings: read-out: Ratio IC50
How it was run: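 SI computed as THP-1 IC50 (24 h PI-exclusion flow cytometry) divided by IC50 against L. infantum amastigotes.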

Leishmania infantum [2] = assay: Leishmanicidal activity against axenic amastigote stage of Leishmania infantum after 24 hrs by propidium iodide staining-based flow cytometric analysis; format: functional, organism-based
How it was run: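 Axenic amastigotes maintained at pH 5.4, 37 °C in medium with citric acid, sodium bicarbonate, MES, hemin and gentamicin; miltefosine and edelfosine as standards; at least three independent experiments; IC50 values.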

Leishmania infantum [3] = assay: Leishmanicidal activity against amastigote stage of Leishmania infantum expressing GFP infected in human THP1 cells after 48 hrs by flow cytometric analysis; format: functional, organism-based; settings: THP-1, 48 h
How it was run: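 THP-1 cells seeded at 120.000 cells/mL, differentiated to macrophages for 24 h with 10 ng/mL PMA in RPMI-1640, then infected with 1.2 × 10⁶ eGFP-expressing amastigotes per well; free parasites removed after 4 h. After 48 h drug treatment, cells washed with PBS, detached with TrypLE, and infection rate read by flow cytometry.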

O=S(=O)(Nc1ccc([Se][Se]c2ccc(NS(=O)(=O)c3ccccc3)cc2)cc1)c1ccccc1
pIC50 (THP-1): 4.92 | selectivity ratio [1]: 7.3 | pIC50 (Leishmania infantum [2]): 5.79

Cc1ccc(S(=O)(=O)Nc2ccc([Se][Se]c3ccc(NS(=O)(=O)c4ccc(C)cc4)cc3)cc2)cc1
pIC50 (Leishmania infantum [3]): 5.39 | pIC50 (THP-1): < 4.60 | selectivity ratio [1]: > 18 | pIC50 (Leishmania infantum [2]): 5.85

COc1ccc(S(=O)(=O)Nc2ccc([Se][Se]c3ccc(NS(=O)(=O)c4ccc(OC)cc4)cc3)cc2)cc1
pIC50 (THP-1): 4.74 | selectivity ratio [1]: 14 | pIC50 (Leishmania infantum [2]): 5.89

N#Cc1ccc(S(=O)(=O)Nc2ccc([Se][Se]c3ccc(NS(=O)(=O)c4ccc(C#N)cc4)cc3)cc2)cc1
pIC50 (THP-1): 5.44 | selectivity ratio [1]: 2 | pIC50 (Leishmania infantum [2]): 5.75

O=[N+]([O-])c1ccc(S(=O)(=O)Nc2ccc([Se][Se]c3ccc(NS(=O)(=O)c4ccc([N+](=O)[O-])cc4)cc3)cc2)cc1
pIC50 (THP-1): 4.77 | selectivity ratio [1]: 4.6 | pIC50 (Leishmania infantum [2]): 5.43

O=S(=O)(Nc1ccc([Se][Se]c2ccc(NS(=O)(=O)c3ccc(C(F)(F)F)cc3)cc2)cc1)c1ccc(C(F)(F)F)cc1
pIC50 (THP-1): 4.72 | selectivity ratio [1]: 9.5 | pIC50 (Leishmania infantum [2]): 5.70

O=S(=O)(Nc1ccc([Se][Se]c2ccc(NS(=O)(=O)c3ccc(F)cc3)cc2)cc1)c1ccc(F)cc1
pIC50 (Leishmania infantum [3]): 5.55 | pIC50 (THP-1): < 4.60 | selectivity ratio [1]: > 17 | pIC50 (Leishmania infantum [2]): 5.83

O=S(=O)(Nc1ccc([Se][Se]c2ccc(NS(=O)(=O)c3ccc(Cl)cc3)cc2)cc1)c1ccc(Cl)cc1
pIC50 (THP-1): < 4.60 | selectivity ratio [1]: > 7 | pIC50 (Leishmania infantum [2]): 5.44

O=S(=O)(Nc1ccc([Se][Se]c2ccc(NS(=O)(=O)c3ccc(Br)cc3)cc2)cc1)c1ccc(Br)cc1
pIC50 (THP-1): 5.28 | selectivity ratio [1]: 2 | pIC50 (Leishmania infantum [2]): 5.55

O=S(=O)(Nc1ccc([Se][Se]c2ccc(NS(=O)(=O)c3ccccc3F)cc2)cc1)c1ccccc1F
pIC50 (THP-1): 4.75 | selectivity ratio [1]: 10.7 | pIC50 (Leishmania infantum [2]): 5.78

O=S(=O)(Nc1ccc([Se][Se]c2ccc(NS(=O)(=O)c3ccccc3Cl)cc2)cc1)c1ccccc1Cl
pIC50 (THP-1): 4.76 | selectivity ratio [1]: 15 | pIC50 (Leishmania infantum [2]): 5.93

O=S(=O)(Nc1ccc([Se][Se]c2ccc(NS(=O)(=O)c3ccc(-c4ccccc4)cc3)cc2)cc1)c1ccc(-c2ccccc2)cc1
pIC50 (THP-1): < 4.60 | selectivity ratio [1]: > 2 | pIC50 (Leishmania infantum [2]): 4.86

O=S(=O)(Nc1ccc([Se][Se]c2ccc(NS(=O)(=O)c3ccc4ccccc4c3)cc2)cc1)c1ccc2ccccc2c1
pIC50 (THP-1): < 4.60 | selectivity ratio [1]: > 4.4 | pIC50 (Leishmania infantum [2]): 5.25

O=S(=O)(Nc1ccc([Se][Se]c2ccc(NS(=O)(=O)c3cccc4cccnc34)cc2)cc1)c1cccc2cccnc12
pIC50 (Leishmania infantum [3]): 5.21 | pIC50 (THP-1): < 4.60 | selectivity ratio [1]: > 30 | pIC50 (Leishmania infantum [2]): 6.08

O=S(=O)(Nc1ccc([Se][Se]c2ccc(NS(=O)(=O)c3cccs3)cc2)cc1)c1cccs1
pIC50 (THP-1): 5.07 | selectivity ratio [1]: 5.6 | pIC50 (Leishmania infantum [2]): 5.81

Cn1ccnc1S(=O)(=O)Nc1ccc([Se][Se]c2ccc(NS(=O)(=O)c3nccn3C)cc2)cc1
pIC50 (THP-1): 5.36 | selectivity ratio [1]: 4 | pIC50 (Leishmania infantum [2]): 5.98

CCCCCCCCCCCCCCCCCCOCC(COP(=O)([O-])OCC[N+](C)(C)C)OC (stereo not given) [EDELFOSINE]
pIC50 (Leishmania infantum [3]): 5.51 | pIC50 (THP-1): 5.31 | selectivity ratio [1]: 6

CCCCCCCCCCCCCCCCOP(=O)([O-])OCC[N+](C)(C)C [MILTEFOSINE]
selectivity ratio [1]: 7
